{"source": "ChEMBL document CHEMBL1938337", "about": "“Discovery of novel, potent, and selective inhibitors of 3-phosphoinositide-dependent kinase (PDK1)” (J Med Chem, 2011)", "key": {"[1]": {"biological_target": "Phosphatidylinositol 4,5-bisphosphate 3-kinase catalytic subunit alpha isoform (Mus musculus, UniProt P42337)", "sequence (P42337 whole entry, the tested form may be a part, canonical isoform)": "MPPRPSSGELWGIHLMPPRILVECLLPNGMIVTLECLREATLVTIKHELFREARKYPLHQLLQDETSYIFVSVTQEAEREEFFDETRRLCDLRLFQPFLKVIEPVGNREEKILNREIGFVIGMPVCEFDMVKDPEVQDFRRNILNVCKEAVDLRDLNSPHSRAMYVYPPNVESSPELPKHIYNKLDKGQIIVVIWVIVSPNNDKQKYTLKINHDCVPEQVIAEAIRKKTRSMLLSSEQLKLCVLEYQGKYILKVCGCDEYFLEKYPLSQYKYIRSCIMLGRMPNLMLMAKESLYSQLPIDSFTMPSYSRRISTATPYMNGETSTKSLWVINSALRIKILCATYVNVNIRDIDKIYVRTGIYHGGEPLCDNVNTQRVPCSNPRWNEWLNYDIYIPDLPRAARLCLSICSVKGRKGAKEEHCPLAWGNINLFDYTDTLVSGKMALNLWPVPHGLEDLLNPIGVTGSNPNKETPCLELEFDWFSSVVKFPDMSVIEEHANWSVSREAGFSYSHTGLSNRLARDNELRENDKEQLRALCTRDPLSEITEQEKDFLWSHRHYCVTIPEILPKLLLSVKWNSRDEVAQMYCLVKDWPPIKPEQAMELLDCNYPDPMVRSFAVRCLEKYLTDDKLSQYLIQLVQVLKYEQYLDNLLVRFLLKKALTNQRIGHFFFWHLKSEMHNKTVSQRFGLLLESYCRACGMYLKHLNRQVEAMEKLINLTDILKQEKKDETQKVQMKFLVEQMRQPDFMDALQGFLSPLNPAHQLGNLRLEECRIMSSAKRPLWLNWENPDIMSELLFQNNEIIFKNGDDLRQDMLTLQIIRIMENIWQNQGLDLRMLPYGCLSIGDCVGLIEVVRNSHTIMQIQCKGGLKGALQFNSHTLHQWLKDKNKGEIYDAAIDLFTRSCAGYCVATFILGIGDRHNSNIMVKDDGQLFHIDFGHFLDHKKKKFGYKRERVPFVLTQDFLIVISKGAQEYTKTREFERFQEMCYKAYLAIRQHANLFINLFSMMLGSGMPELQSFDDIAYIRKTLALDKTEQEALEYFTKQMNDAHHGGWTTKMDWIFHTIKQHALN", "assay": "Inhibition of mouse PI3Kalpha after 30 mins by fluorescence polarization assay", "procedure,_shortened": "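Mouse PI3Kα 0.5 nM with 30 μM PIP₂, 5 mM MgCl₂, 200 μM ATP, 30 min at room temperature (~22 °C); stopped with 10 mM EDTA. Then 3 min with detector mix of 480 nM GST-Grp1 PH domain and 12 nM TAMRA-PIP₃. Fluorescence polarization read in 50 mM Hepes pH 7.4, 150 mM NaCl, 5 mM DTT, 0.05% CHAPS. Duplicate points, nonlinear regression fit.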"}, "[2]": {"biological_target": "T1, 3-phosphoinositide-dependent protein kinase 1 (Homo sapiens, UniProt O15530)", "T1 sequence (O15530 whole entry)": "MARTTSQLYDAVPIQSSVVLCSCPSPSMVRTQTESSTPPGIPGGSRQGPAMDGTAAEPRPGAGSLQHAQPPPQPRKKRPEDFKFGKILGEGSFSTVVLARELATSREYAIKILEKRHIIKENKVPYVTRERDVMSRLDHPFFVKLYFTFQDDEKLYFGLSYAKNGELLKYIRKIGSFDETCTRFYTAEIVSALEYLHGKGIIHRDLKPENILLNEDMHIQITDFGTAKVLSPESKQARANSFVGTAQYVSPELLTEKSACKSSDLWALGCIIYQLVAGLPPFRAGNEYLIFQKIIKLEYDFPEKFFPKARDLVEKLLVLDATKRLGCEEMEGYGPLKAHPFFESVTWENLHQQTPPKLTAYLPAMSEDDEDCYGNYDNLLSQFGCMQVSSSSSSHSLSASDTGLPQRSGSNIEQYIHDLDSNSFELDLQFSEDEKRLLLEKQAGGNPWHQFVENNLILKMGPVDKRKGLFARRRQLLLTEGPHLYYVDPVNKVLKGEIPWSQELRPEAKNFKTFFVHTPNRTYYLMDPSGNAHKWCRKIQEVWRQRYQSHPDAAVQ", "assay": "Inhibition of recombinant human His-tagged PDK1 catalytic domain using Ac-Sox-PKTFCGTPEYLAPEVRREPRILSEEEQEMFRDFDYIAD-NH2 as substrate by fluorescence-based spectrophotometry"}, "[3]": {"assay": "Solubility of the compound at pH 6.5", "type": "physicochemical", "conditions": "buffer"}, "[4]": {"assay": "Passive permeability in canine kidney cells", "type": "ADME, cell-based, Canis lupus familiaris", "conditions": "dog; read-out: permeability"}, "[5]": {"assay": "Clearance in human liver microsomes", "type": "ADME, Microsome", "conditions": "read-out: CLH"}, "[6]": {"assay": "Inhibition of recombinant GST-tagged P70S6K using 5FAM-KRSRTRTDSYSAGQ-COOH as substrate by fluorescence based assay", "procedure,_shortened": "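GST-tagged P70S6K (a.a. 1-421) at 5 nM, 50 μM ATP, 5 μM 5FAM-peptide. Product separated from substrate by charge (electrophoretic mobility shift, −2500/−500 V). Duplicates, nonlinear regression fit.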"}, "[7]": {"biological_target": "RAC-alpha serine/threonine-protein kinase (Homo sapiens, UniProt P31749)", "sequence (P31749 whole entry)": "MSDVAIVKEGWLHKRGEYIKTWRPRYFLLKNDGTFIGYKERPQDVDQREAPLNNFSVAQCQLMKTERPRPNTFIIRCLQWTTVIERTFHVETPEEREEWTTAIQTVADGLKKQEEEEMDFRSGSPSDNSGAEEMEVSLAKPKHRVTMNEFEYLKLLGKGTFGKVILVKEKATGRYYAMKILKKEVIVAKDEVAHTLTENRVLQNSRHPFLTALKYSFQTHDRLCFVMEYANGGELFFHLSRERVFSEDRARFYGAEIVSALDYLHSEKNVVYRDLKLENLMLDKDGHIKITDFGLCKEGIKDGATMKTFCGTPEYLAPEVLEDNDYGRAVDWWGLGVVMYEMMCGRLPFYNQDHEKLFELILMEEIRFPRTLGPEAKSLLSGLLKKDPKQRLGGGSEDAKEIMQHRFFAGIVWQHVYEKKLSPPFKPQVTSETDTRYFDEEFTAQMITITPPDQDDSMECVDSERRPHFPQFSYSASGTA", "assay": "Inhibition of His-tagged AKT1 using 5FAM-GRPRTSSFAEGCONH2 as substrate by fluorescence based assay"}, "[8]": {"biological_target": "Serine/threonine-protein kinase mTOR (Homo sapiens, UniProt P42345)", "assay": "Inhibition of GST-tagged mTOR assessed as phosphorylation at Thr46 in GFP-4E-BP1 substrate by TR-FRET assay", "procedure,_shortened": "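GST-tagged mTOR (aa 1360-2549) at 1 nM, with 0.4 μM GFP-4E-BP1 and 40 μM ATP. Buffer: 50 mM Hepes pH 7.4, 10 mM MgCl2, 1 mM EGTA, 0.01% Tween-20, at about 22 °C. A terbium anti-phospho-Thr46 antibody was added at the end, and the read-out was TR-FRET. Duplicate data fitted by nonlinear regression. Concentrations are final.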"}, "CYP3A4": {"biological_target": "CYP3A4 (Homo sapiens, UniProt P08684)", "sequence (P08684 whole entry)": "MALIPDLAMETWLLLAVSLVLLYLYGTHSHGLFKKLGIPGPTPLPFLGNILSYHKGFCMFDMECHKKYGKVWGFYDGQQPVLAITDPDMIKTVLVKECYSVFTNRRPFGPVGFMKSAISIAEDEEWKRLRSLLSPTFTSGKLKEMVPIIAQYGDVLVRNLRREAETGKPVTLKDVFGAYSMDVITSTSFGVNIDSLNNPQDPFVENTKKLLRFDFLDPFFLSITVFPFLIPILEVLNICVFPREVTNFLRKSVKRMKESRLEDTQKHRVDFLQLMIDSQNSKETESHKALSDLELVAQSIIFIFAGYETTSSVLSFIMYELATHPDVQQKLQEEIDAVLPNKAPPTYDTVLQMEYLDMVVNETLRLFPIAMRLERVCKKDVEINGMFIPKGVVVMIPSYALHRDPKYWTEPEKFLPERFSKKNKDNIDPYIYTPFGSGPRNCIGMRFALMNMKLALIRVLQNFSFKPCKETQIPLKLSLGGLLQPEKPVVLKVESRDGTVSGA", "assay": "Inhibition of CYP3A4 at 3 uM", "type": "ADME"}, "CYP3A4 (Homo sapiens) [9]": {"test_system": "CYP3A4 (Homo sapiens)", "assay": "Inhibition of CYP3A4 at 3 uM"}, "CYP3A4 (Homo sapiens) [10]": {"test_system": "CYP3A4 (Homo sapiens)", "assay": "Inhibition of CYP3A4 at 3 uM", "remark": "listed apart in the source"}, "CYP3A4 (Homo sapiens) [11]": {"test_system": "CYP3A4 (Homo sapiens)", "assay": "Inhibition of CYP3A4 at 3 uM", "remark": "listed apart in the source"}}}
{"smiles": "CC(C)n1cc(C(=O)c2cncc(NCCc3cccnc3)n2)c2c(N)ncnc21", "values": [{"measurement": "Ki", "setting": "[1]", "result": 250, "unit": "nM"}]}
{"smiles": "CC(C)n1cc(C(=O)c2cncc(N[C@@H]3CCO[C@@H]3c3ccc(F)cc3)n2)c2c(N)ncnc21", "values": [{"measurement": "Ki", "setting": "[2]", "result": 1.3, "unit": "nM"}, {"measurement": "Ki", "setting": "[1]", "result": 430, "unit": "nM"}, {"measurement": "solubility", "setting": "[3]", "result": 120, "unit": "µM"}, {"measurement": "Papp", "setting": "[4]", "result": 13, "unit": "×10⁻⁶ cm/s"}, {"measurement": "microsomal CLint", "setting": "[5]", "result": 220, "unit": "µL/min/mg"}, {"measurement": "Ki", "setting": "[6]", "result": 61, "unit": "nM"}, {"measurement": "Ki", "setting": "[7]", "result": 230, "unit": "nM"}, {"measurement": "Ki", "setting": "[8]", "result": 3900, "unit": "nM"}]}
{"smiles": "CC(C)n1cc(C(=O)c2cncc(N[C@@H]3CCC[C@@H]3c3ccc(F)cc3)n2)c2c(N)ncnc21", "values": [{"measurement": "Ki", "setting": "[2]", "result": 0.6, "unit": "nM"}, {"measurement": "Ki", "setting": "[1]", "result": 320, "unit": "nM"}, {"measurement": "solubility", "setting": "[3]", "result": 6, "unit": "µM"}, {"measurement": "Papp", "setting": "[4]", "result": 6, "unit": "×10⁻⁶ cm/s"}, {"measurement": "microsomal CLint", "setting": "[5]", "result": 160, "unit": "µL/min/mg"}, {"measurement": "Ki", "setting": "[6]", "result": 230, "unit": "nM"}, {"measurement": "Ki", "setting": "[7]", "result": 210, "unit": "nM"}, {"measurement": "Ki", "setting": "[8]", "result": 3900, "unit": "nM"}]}
{"smiles": "CC(C)n1cc(C(=O)c2cncc(N(C)[C@@H]3CCC[C@@H]3c3ccc(F)cc3)n2)c2c(N)ncnc21", "values": [{"measurement": "Ki", "setting": "[2]", "result": 0.9, "unit": "nM"}, {"measurement": "Ki", "setting": "[1]", "result": 650, "unit": "nM"}]}
{"smiles": "CC(C)n1cc(C(=O)c2cncc(N[C@@H]3CCN[C@@H]3c3ccc(F)cc3)n2)c2c(N)ncnc21", "values": [{"measurement": "Ki", "setting": "[2]", "result": 1, "unit": "nM"}, {"measurement": "Ki", "setting": "[1]", "result": 150, "unit": "nM"}, {"measurement": "solubility", "setting": "[3]", "result": 520, "unit": "µM"}, {"measurement": "Papp", "setting": "[4]", "result": 5, "unit": "×10⁻⁶ cm/s"}, {"measurement": "microsomal CLint", "setting": "[5]", "result": 92, "unit": "µL/min/mg"}, {"measurement": "Ki", "setting": "[6]", "result": 120, "unit": "nM"}, {"measurement": "Ki", "setting": "[7]", "result": 100, "unit": "nM"}, {"measurement": "Ki", "setting": "[8]", "result": 2100, "unit": "nM"}]}
{"smiles": "CC(C)n1cc(C(=O)c2cncc(N[C@@H]3CNC[C@@H]3c3ccc(F)cc3)n2)c2c(N)ncnc21", "values": [{"measurement": "Ki", "setting": "[2]", "result": 2.5, "unit": "nM"}, {"measurement": "Ki", "setting": "[1]", "result": 370, "unit": "nM"}, {"measurement": "inhibition at 3 µM", "setting": "CYP3A4", "result": 27, "unit": "%"}, {"measurement": "solubility", "setting": "[3]", "result": 480, "unit": "µM"}, {"measurement": "Papp", "setting": "[4]", "result": 2, "unit": "×10⁻⁶ cm/s"}, {"measurement": "microsomal CLint", "setting": "[5]", "result": 59, "unit": "µL/min/mg"}, {"measurement": "Ki", "setting": "[6]", "result": 11, "unit": "nM"}, {"measurement": "Ki", "setting": "[7]", "result": 10, "unit": "nM"}, {"measurement": "Ki", "setting": "[8]", "result": 1100, "unit": "nM"}, {"measurement": "inhibition at 3 µM", "setting": "CYP3A4 (Homo sapiens) [9]", "result": 27, "unit": "%"}, {"measurement": "inhibition at 3 µM", "setting": "CYP3A4 (Homo sapiens) [10]", "result": 27, "unit": "%"}, {"measurement": "inhibition at 3 µM", "setting": "CYP3A4 (Homo sapiens) [11]", "result": 27, "unit": "%"}]}
{"smiles": "CNc1cncc(C(=O)c2cn(C(C)C)c3ncnc(N)c23)n1", "values": [{"measurement": "Ki", "setting": "[2]", "result": 100, "unit": "nM"}]}
{"smiles": "CC(C)n1cc(C(=O)c2cncc(N[C@@H]3CCC[C@@H]3c3ccccc3)n2)c2c(N)ncnc21", "values": [{"measurement": "Ki", "setting": "[2]", "result": 2, "unit": "nM"}, {"measurement": "Ki", "setting": "[1]", "result": 130, "unit": "nM"}]}
{"smiles": "CC(C)n1cc(C(=O)c2cncc(N[C@@H]3COC[C@@H]3c3ccc(F)cc3)n2)c2c(N)ncnc21", "values": [{"measurement": "Ki", "setting": "[1]", "result": 570, "unit": "nM"}, {"measurement": "solubility", "setting": "[3]", "result": 23, "unit": "µM"}, {"measurement": "Papp", "setting": "[4]", "result": 13, "unit": "×10⁻⁶ cm/s"}, {"measurement": "microsomal CLint", "setting": "[5]", "result": 160, "unit": "µL/min/mg"}, {"measurement": "Ki", "setting": "[6]", "result": 170, "unit": "nM"}, {"measurement": "Ki", "setting": "[7]", "result": 260, "unit": "nM"}, {"measurement": "Ki", "setting": "[8]", "result": 500, "unit": "nM"}]}
